Experimental findings from paper PMC8248410 (Chemmedchem, 2021) are described below.

Where a SMILES comes first, the peptide text is derived from it.

The subject of this assay is HIV‐1NL4‐3. Nature of the assay: SEAP reporter cell HIV‐1 infection assay. Format: cell-based. The conditions noted are these: running text on Table 1 data; compared with P6‐2. The gist of the method:
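CEMx174 indicator cells carrying SEAP under SIV LTR control, grown in RPMI 1640 with 10 % heat‑inactivated FCS, glutamine, penicillin and streptomycin. Peptides added to cells before HIV‑1 NL4‑3, which came from 293T transfection supernatant harvested at 48 h and filtered. SEAP activity in supernatant read 3 days post‑infection by commercial kit. Mean and SEM of ≥3 independent experiments; IC50 from fitted curves.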

For the compound `CC(=O)N[C@@H](CC(C)C)C(=O)N[C@@H](CS)C(=O)N[C@@H](CC(=O)O)C(=O)N[C@@H](CS)C(=O)N1CCC[C@H]1C(=O)N[C@@H](CC(N)=O)C(=O)NCC(=O)N1CCC[C@H]1C(=O)N[C@@H](Cc1c[nH]c2ccccc12)C(=O)N[C@H](C(=O)N[C@@H](Cc1c[nH]c2ccccc12)C(=O)N[C@@H](C)C(=O)N1CCC[C@H]1C(=O)N[C@@H](C)C(=O)N[C@@H](Cc1ccccc1)C(=O)N[C@@H](CS)C(=O)N[C@@H](CCC(N)=O)C(=O)N[C@@H](C)C(=O)N[C@H](C(=O)NCC(=O)O)C(C)C)C(C)C` [P6‐2‐11] (Ac-LCDCPNGPWVWAPAFCQAVG-OH), the “HIV‐1 inhibitory activity, result in words” value is given as “approximately tenfold loss”.
Regarding “Ac-LCDCPNGPWAWVPAFCQAVG-OH (cysteine pairing not given here) [P6‐2‐9]”, the “HIV‐1 inhibitory activity, result in words” value is on record as “approximately tenfold loss”.
